Results on 1 compound are retold here after ChEMBL document CHEMBL4842338, “System-oriented optimization of multi-target 2,6-diaminopurine derivatives: Easily accessible broad-spectrum antivirals active against flaviviruses, influenza virus and SARS-CoV-2” (Eur J Med Chem, 2021).

Activity calls are given as the source filed them. No cut-off for these calls is given here.

One data set concerns dengue virus type 2. The experiment in a line: Antiviral activity against Dengue virus serotype 2 New Guinea C infected in pre-seeded Huh-7 cells assessed as inhibition of viral replication incubated for 72 hrs by immunodetection based plaque reduction assay. The format is functional, organism-based. Particulars: Huh-7, 72 h. A general note: In a plaque reduction assay, fewer plaques than in the control indicate reduced infectivity or spread.

The nature of data set [1]: Selectivity index, ratio of CC50 for MDCK cells to IC50 for Influenza A Puerto Rico/8/34/H1N1 infected in MDCK cells. It is filed as toxicity, cell-based. Particulars: dog, read-out: Selectivity Index. Summed up:
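MDCK or A549 cells (2.5 × 10⁵/well) infected with A/Puerto Rico/8/34 H1N1 for 1 h at 37 °C, then washed. Compound (0.5–20 μM) added in 2% FBS medium for 24 h, with DMSO final ≤0.2%. Virus in supernatants read by hemagglutination. CC₅₀ by MTT (2 × 10⁴ cells/well, same concentrations, 24 h, absorbance 570 nm). SI = CC₅₀/IC₅₀.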

Data set [2] deals with PIK3CA (Phosphatidylinositol 4,5-bisphosphate 3-kinase catalytic subunit alpha isoform) (Homo sapiens, UniProt P42336). Briefly: Inhibition of human full length PIK3CA assessed as residual activity at 5 uM using PI:PS (1:3) as a substrate incubated for 10 mins by scintillation counting analysis relative to control. Particulars: full length PIK3CA enzyme, probe PI:PS (1:3), read-out: Activity. Summed up: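 Radiometric kinase reaction with 10–50 ng enzyme and compound fixed at 5 μM, 10 μL at 30 °C for 10 min. Reactions spotted on filter and counted by scintillation. Residual activity is the mean ± SD of two independent experiments.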

The test system of data set [3] is Influenza A virus. Briefly: Antiviral activity against Influenza A Puerto Rico/8/34/H1N1 infected in human A549 cells assessed as inhibition of hemagglutinin expression at 20 uM pretreated for 2 hrs followed by infection of fresh cell monolayer of A549 cells with supernatant for 24 hrs by In-cell western assay. The format is functional, organism-based. Conditions: A/Puerto Rico/8/1934(H1N1). Summed up: (§1)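 A549 cells infected with PR8 H1N1 and given 20 μM compound: 2 h before infection (PRE), 1 h during adsorption (DUR), or 24 h after adsorption (POST); supernatants used to infect fresh monolayers for 24 h; anti-HA in-cell western; RFU as % of untreated infected; 3 replicates from two experiments.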

The target in data set [4] is Fyn (Tyrosine-protein kinase Fyn) (Homo sapiens, UniProt P06241). The experiment in a line: Inhibition of human recombinant N terminal His6 tagged full length Fyn assessed as residual activity at 5 uM using […] as a substrate in the presence of NP-40 incubated for 10 mins by scintillation counting analysis relative to control. Conditions: probe […], read-out: Activity. The gist of the method:
(§2)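 Compounds at fixed 5 μM; 10–50 ng kinase, substrate and NP-40/BSA per supplementary table, 10 μL at 30 °C for 10 min in low-binding tubes. Reactions spotted on filter, dried, scintillation counted. Mean ± SD of two independent experiments.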

Another data set relates to MDCK. The experiment in a line: Cytotoxicity against MDCK cells assessed as reduction in cell viability measured after 24 hrs by MTT assay. Particulars: dog, mdck, 24 h. The format is cell-based, Canis lupus familiaris. In general terms: Tetrazolium dyes change colour on reduction, which living cells bring about.
Another data set concerns West Nile virus. The experiment in a line: Antiviral activity against West Nile virus lineage 1 (Italy/2009) infected in pre-seeded Huh-7 cells assessed as inhibition of viral replication incubated for 48 hrs by immunodetection based direct yield reduction assay. Conditions: huh-7. It is filed as functional, organism-based.
In data set [5] the test system is Influenza A virus. The experiment in a line: Antiviral activity against Influenza A virus (A/parrot/Ulster/73(H7N1)) infected in human A549 cells assessed as reduction in viral protein expression at 20 uM treated for 1 hr during viral adsorption followed by staining with anti-Flu antibody observed at 24 hrs post infection by In-cell western assay. It is filed as functional, organism-based.

The next data set concerns Caco-2. The experiment in a line: Cytotoxicity against human Caco2 cells infected with SARS-COV-2 assessed as reduction in cell viability by celltiter-glo luminescent cell viability assay. The format is cell-based. The gist of the method: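 Compound-exposed cells assessed by CellTiter-Glo luminescence versus DMSO control; CC50 from dose-response.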
In data set [6] the test system is Influenza A virus. The experiment in a line: Antiviral activity against Influenza A Puerto Rico/8/34/H1N1 infected in human A549 cells assessed as reduction in viral protein expression at 20 uM treated for 2 to 6 hrs post infection and measured following infection of MDCK cells with supernatant for 24 hrs by time-of-addition assay. It is filed as functional, organism-based. Conditions: A/Puerto Rico/8/1934(H1N1), time 2-6 hrs.

In data set [7] the target is Abl (Tyrosine-protein kinase ABL1) (Homo sapiens, UniProt P00519). The experiment in a line: Inhibition of human recombinant N terminal His6 tagged Abl (27 to end residue) assessed as residual activity at 5 uM using KKGEAIYAADFA-NH2 as a substrate in the presence of NP-40 incubated for 10 mins by scintillation counting analysis relative to control. Particulars: probe KKGEAIYAADFA-NH2, read-out: Activity. Summed up: as §2

Data set [8] has as its system Influenza A virus. The experiment in a line: Antiviral activity against Influenza A Puerto Rico/8/34/H1N1 infected in human A549 cells assessed as inhibition of viral replication after 24 hrs by hemagglutination assay. The format is functional, organism-based. Particulars: A/Puerto Rico/8/1934(H1N1), A549, 24 h.
The subject of data set [9] is Influenza A virus. The experiment in a line: Antiviral activity against Influenza A virus (A/parrot/Ulster/73(H7N1)) infected in human A549 cells assessed as reduction in viral protein expression at 20 uM treated for 24 hrs, pdp viral adsorption followed by staining with anti-Flu antibody observed at 24 hrs post infection by In-cell western assay. It is filed as functional, organism-based.

Data set [10] deals with Influenza A virus. Briefly: Antiviral activity against Influenza A Puerto Rico/8/34/H1N1 infected in MDCK cells assessed as inhibition of viral replication measured in supernatants of infected cells after 24 hrs by hemagglutination assay. The format is functional, organism-based. Particulars: A/Puerto Rico/8/1934(H1N1).
A short description of data set [11]: Selectivity index, ratio of CC50 for human Huh-7 cells infected with SARS-COV-2 to IC50 for SARS-COV 2 infected in human Huh-7. The format is toxicity. Particulars: read-out: Selectivity Index.
Data set [12] in a line: Antioxidant activity assessed as inhibition of ABTS radical scavenging activity at 10 uM to 1 mM measured after 10 mins. It is filed as functional. Summed up: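 ABTS radical solution diluted in ethanol (1:100) to A734 0.70; 3.0 mL mixed with 30 μL sample in DMSO at 10 μM–1 mM; A734 read after exactly 10 min; ascorbic acid reference; % scavenging = (A0−As)/A0×100.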
Data set [13] concerns Influenza A virus. Briefly: Antiviral activity against Influenza A Puerto Rico/8/34/H1N1 infected in human A549 cells assessed as reduction in viral protein expression at 20 uM treated for 24 hrs pdp viral adsorption followed by staining with anti-Flu antibody observed at 24 hrs post infection by In-cell western assay. It is filed as functional, organism-based. Conditions: A/Puerto Rico/8/1934(H1N1).

The test system of data set [14] is Influenza A virus. The experiment in a line: Antiviral activity against Influenza A Puerto Rico/8/34/H1N1 infected in human A549 cells assessed as inhibition of hemagglutinin expression at 20 uM treated for 1 hr during viral absorption followed by infection of fresh cell monolayer of A549 cells with supernatant for 24 hrs by In-cell western assay. Conditions: A/Puerto Rico/8/1934(H1N1). The format is functional. The gist of the method: as §1

The nature of data set [15]: Toxicity in human A549 cells assessed as effect on host cell membrane. The format is cell-based.
For another data set, the target named is CDK9/cyclin T1 (Homo sapiens, UniProt P50750). Briefly: Inhibition of human full length CDK9/ His-tagged cT1 assessed as residual activity at 5 uM using CDKtide as a substrate in the presence of BSA incubated for 10 mins by scintillation counting analysis relative to control. The format is protein-complex assay. Conditions: full length CDK9/His-tagged cyclin T1 complex, probe CDKtide, read-out: Activity. The gist of the method: as §2

Data set [16] is described as follows: Selectivity index, ratio of CC50 for human Huh-7 cells to IC50 for Zika virus H/PF/2013 infected in pre-seeded Huh-7 cells assessed as inhibition of viral replication incubated for 72 hrs by immunodetection based plaque reduction assay. The format is toxicity, cell-based. Conditions: read-out: Selectivity Index.

Abl (Tyrosine-protein kinase ABL1), sequence (P00519 whole entry): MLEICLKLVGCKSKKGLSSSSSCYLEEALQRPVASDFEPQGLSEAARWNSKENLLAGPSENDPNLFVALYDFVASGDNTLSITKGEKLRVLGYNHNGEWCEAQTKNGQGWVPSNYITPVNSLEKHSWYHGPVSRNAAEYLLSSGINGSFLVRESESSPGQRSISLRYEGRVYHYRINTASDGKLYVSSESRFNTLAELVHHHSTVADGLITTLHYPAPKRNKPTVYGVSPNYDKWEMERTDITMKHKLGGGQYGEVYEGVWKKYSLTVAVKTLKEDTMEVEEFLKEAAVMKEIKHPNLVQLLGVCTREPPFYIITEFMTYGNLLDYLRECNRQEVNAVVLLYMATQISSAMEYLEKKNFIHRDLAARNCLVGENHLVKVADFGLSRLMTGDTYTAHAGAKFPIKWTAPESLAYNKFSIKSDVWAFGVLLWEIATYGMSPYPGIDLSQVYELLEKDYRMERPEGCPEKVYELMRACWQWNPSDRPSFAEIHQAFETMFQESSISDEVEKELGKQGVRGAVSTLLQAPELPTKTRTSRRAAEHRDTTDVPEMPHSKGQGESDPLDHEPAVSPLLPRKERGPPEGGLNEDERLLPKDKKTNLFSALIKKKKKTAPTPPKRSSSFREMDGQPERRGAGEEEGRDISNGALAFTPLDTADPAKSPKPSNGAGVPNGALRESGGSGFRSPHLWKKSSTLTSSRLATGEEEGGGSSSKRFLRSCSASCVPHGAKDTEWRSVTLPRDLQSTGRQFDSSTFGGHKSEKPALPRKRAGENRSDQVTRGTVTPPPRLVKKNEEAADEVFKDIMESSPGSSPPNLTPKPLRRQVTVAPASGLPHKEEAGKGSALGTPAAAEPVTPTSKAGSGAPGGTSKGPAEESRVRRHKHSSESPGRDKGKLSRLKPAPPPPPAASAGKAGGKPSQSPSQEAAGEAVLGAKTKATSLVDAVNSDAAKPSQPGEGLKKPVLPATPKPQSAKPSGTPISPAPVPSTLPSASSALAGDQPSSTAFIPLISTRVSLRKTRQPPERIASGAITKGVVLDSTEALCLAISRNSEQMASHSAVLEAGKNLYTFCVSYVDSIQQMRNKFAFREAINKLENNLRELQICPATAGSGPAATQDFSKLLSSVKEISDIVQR
CDK9/cyclin T1, sequence (O60563 whole entry): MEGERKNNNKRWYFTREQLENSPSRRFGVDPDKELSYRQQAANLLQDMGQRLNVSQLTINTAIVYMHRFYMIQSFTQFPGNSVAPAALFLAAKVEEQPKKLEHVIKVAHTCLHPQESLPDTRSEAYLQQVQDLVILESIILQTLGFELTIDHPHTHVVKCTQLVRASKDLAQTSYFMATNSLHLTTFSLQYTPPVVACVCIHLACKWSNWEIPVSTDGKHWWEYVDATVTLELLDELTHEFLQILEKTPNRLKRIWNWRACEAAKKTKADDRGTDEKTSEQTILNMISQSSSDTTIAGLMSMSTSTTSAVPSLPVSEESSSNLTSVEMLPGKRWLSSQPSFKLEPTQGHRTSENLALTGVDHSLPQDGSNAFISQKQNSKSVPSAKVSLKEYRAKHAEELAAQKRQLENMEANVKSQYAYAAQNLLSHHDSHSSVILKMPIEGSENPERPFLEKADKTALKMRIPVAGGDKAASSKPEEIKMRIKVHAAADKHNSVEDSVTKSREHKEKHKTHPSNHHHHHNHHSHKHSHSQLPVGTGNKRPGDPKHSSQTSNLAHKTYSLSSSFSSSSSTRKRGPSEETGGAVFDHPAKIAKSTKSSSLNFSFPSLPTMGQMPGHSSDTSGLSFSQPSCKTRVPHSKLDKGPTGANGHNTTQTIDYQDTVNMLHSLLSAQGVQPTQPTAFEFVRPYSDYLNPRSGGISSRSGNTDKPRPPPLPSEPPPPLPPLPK
CDK9/cyclin T1, sequence (P50750 whole entry): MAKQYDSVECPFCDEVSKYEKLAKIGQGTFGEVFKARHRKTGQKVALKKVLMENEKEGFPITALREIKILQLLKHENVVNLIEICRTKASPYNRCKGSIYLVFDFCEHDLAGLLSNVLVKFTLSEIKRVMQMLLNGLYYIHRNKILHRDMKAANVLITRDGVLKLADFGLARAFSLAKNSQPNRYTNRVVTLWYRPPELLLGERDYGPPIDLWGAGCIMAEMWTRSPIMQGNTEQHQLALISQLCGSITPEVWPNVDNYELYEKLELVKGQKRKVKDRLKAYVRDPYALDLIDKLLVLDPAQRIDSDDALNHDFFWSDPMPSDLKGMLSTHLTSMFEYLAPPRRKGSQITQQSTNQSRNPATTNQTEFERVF
PIK3CA (Phosphatidylinositol 4,5-bisphosphate 3-kinase catalytic subunit alpha isoform), sequence (P42336 whole entry, canonical isoform): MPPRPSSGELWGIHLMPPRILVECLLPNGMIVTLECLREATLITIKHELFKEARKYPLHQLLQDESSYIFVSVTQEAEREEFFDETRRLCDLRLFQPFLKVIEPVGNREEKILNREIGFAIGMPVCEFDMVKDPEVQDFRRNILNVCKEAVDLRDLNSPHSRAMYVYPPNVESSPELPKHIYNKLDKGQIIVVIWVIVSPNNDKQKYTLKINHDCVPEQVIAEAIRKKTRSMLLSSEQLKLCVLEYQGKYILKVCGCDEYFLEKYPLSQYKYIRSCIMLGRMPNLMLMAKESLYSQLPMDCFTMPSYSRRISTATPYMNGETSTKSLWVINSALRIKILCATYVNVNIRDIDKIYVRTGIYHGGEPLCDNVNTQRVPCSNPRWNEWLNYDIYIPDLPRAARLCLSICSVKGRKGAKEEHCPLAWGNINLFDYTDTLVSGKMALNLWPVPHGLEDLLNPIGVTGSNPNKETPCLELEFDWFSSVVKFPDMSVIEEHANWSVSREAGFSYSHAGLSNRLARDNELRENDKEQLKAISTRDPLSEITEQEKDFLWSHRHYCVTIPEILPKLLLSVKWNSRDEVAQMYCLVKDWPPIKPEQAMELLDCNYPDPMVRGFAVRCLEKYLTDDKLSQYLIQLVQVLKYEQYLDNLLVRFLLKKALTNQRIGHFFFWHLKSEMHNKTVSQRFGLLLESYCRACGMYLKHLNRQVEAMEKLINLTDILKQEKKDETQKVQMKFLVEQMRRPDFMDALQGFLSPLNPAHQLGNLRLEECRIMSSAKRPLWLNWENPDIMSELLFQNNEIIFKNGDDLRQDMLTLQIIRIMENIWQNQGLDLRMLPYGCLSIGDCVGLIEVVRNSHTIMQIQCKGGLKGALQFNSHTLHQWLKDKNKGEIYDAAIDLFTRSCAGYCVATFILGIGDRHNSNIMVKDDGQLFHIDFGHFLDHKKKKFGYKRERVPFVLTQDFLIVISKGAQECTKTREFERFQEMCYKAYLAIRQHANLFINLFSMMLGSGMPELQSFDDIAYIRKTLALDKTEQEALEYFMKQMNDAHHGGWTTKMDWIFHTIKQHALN
Fyn (Tyrosine-protein kinase Fyn), sequence (P06241 whole entry): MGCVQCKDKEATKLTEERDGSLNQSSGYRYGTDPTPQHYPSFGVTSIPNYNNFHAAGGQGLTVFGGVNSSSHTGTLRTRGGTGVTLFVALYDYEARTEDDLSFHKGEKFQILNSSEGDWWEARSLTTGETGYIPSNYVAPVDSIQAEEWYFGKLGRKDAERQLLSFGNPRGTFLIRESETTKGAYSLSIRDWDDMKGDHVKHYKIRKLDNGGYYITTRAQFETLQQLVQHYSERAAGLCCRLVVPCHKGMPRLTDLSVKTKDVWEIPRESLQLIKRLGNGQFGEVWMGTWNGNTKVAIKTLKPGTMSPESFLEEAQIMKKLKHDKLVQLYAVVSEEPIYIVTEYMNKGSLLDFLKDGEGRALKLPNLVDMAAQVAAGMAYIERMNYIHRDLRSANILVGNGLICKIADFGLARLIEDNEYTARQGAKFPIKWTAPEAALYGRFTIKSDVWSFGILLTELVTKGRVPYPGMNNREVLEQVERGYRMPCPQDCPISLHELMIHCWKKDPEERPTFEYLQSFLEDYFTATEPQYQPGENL

What is called IC50 is the concentration that gives 50% inhibition. Broadly, the inhibition is the share of the control response that was lost under treatment. A word on the CC50: it is the concentration at which the toxic effect on the cells reaches its halfway point. For `FC(F)(F)c1cccc(Nc2nc(NCCOc3ccccc3)nc3[nH]cnc23)c1`, the IC50 in the data set on dengue virus type 2 is 0.9 µM; with West Nile virus, “Not Active”; in the data set with Influenza A virus [8], 9.9 µM; in the data set with Influenza A virus [10] it was 5.3 µM. In addition, the selectivity ratio was found to be 14.5 in [1] and 74 in [11]. For the same compound, the activity at 10 min, 5 µM in data set [2] is 66%; in data set [4], over 98%; in data set [7] it was 70%; at CDK9/cyclin T1, over 98%. The inhibition result in the data set with Influenza A virus [3] is “inactive”. The CC50 in the data set with MDCK was determined as 77 µM; in the data set on Caco-2, 81.3 µM. In addition, the Activity entry (in the data set on Influenza A virus [5]; in the data set with Influenza A virus [6]; with Influenza A virus [9]; in data set [12]; in the data set with Influenza A virus [13]) was “Active” each time. Further, the inhibition at 20 µM in the data set on Influenza A virus [14] amounted to 50%. Further, in data set [15], the Activity result is given as “Toxic”. Besides, the selectivity ratio at 72 h in [16] came to 400.
